From ChEMBL document CHEMBL1123827, “Alpha 2-adrenergic agonists/antagonists: the synthesis and structure-activity relationships of a series of indolin-2-yl and tetrahydroquinolin-2-yl imidazolines” (J Med Chem, 1987)

What was measured:
[1] = target: T1, Adrenergic receptor alpha-2 (Rattus norvegicus, UniProt P22086+P19328+P22909); assay: The compound was evaluated for the alpha-2 adrenergic receptor antagonistic activity in rat vas deferens vs clonidin; type: functional, tissue-based
T1 sequence (P22086 whole entry): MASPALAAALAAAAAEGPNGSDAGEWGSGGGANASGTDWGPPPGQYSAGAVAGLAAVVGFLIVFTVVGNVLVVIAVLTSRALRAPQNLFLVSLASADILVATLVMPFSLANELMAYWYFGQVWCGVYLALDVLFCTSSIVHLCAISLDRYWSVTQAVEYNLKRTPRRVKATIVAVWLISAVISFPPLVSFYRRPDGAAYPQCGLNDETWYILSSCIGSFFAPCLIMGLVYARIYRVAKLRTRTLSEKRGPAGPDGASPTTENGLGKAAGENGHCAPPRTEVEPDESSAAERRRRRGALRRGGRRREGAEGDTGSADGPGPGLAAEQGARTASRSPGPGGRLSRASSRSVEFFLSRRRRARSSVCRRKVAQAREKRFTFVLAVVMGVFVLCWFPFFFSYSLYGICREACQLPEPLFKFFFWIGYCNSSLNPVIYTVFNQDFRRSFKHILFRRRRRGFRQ
T1 sequence (P19328 whole entry): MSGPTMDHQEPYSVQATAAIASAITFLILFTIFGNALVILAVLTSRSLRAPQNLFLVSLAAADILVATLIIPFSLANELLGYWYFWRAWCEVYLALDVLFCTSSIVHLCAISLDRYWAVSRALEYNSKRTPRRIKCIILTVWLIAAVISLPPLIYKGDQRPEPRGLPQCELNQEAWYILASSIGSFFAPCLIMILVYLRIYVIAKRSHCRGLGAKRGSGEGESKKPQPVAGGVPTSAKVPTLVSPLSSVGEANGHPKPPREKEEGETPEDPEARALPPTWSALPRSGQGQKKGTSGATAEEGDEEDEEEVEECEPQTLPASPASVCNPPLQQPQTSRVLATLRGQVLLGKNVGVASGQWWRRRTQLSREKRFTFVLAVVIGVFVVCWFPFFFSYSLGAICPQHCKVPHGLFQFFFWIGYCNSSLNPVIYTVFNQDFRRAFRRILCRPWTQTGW
T1 sequence (P22909 whole entry): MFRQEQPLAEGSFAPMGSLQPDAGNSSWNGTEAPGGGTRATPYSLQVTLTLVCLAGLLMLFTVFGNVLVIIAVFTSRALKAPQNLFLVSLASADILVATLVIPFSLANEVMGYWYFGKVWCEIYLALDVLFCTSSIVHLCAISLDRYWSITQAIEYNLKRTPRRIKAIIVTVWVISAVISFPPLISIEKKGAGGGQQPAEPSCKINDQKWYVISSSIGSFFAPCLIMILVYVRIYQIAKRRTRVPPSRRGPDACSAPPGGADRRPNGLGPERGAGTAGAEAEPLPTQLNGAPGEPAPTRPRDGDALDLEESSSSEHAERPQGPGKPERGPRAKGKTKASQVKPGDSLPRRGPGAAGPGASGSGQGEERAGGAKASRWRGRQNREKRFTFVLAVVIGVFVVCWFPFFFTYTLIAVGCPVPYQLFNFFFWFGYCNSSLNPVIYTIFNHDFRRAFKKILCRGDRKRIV
Summary of the method: (§1)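 Vasa deferentia from Sprague-Dawley rats (180–250 g) mounted between platinum ring electrodes at 1 g resting tension in oxygenated Krebs at 37 °C. Single-pulse electrical stimulation (1 ms, 0.15 Hz, lowest voltage giving maximal contraction).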

[2] = target: T1, Adrenergic receptor alpha-2; assay: Binding affinity against alpha-2 adrenergic receptor was determined by the displacement of [3H]clonidine from rat brain cortical membranes; type: cell membranes, Membrane
[3] = target: T1, Adrenergic receptor alpha-2; assay: Alpha-2 adrenergic receptor agonistic activity in rat vas deferens.
[4] = target: T1, Adrenergic receptor alpha-2; assay: Alpha-2 adrenergic receptor antagonistic activity in rat vas deferens vs clonidin; type: functional, tissue-based; summary of the method: as §1
Mus musculus = assay: Antagonistic activity against clonidine-induced antinociception in mouse after po administration; type: functional
Summary of the method: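 Swiss Webster mice (18–24 g), 10 per treatment. Test compound was given orally in 0.9% NaCl at 10 mL/kg. […] Mice were observed 5–10 min after PPQ, and those writhing at least 3 times were counted as percent reversal.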

[5] = target: T1, Adrenergic receptor alpha-2; assay: Alpha-2 adrenergic receptor antagonistic activity in rat vas deferens vs clonidine; type: functional, tissue-based
[6] = target: T2, Adrenergic receptor alpha-2 (Rattus norvegicus) (UniProt P22086+P19328+P22909); assay: The compound was evaluated for the alpha-2 adrenergic receptor antagonistic activity in rat vas deferens vs clonidin; l = compound contracted the tissue at 100nM, which is an alpha-1 agonist like response; type: functional, tissue-based; settings: filed as agonist
[7] = target: T2, Adrenergic receptor alpha-2 (Rattus norvegicus); assay: The compound was evaluated for the alpha-2 adrenergic receptor antagonistic activity in rat vas deferens vs clonidine; i = the compound contracted the tissue at 100 nM; type: functional, tissue-based; settings: filed as agonist; summary of the method: as §1
[8] = target: T3, Adrenergic receptor alpha-1 (Rattus norvegicus, UniProt P15823+P23944+P43140); assay: The compound was evaluated for the alpha-1 adrenergic receptor antagonistic activity in rat vas deferens vs methoxamine alpha-1 adrenoceptor antagonism; type: functional, tissue-based
T3 sequence (P15823 whole entry): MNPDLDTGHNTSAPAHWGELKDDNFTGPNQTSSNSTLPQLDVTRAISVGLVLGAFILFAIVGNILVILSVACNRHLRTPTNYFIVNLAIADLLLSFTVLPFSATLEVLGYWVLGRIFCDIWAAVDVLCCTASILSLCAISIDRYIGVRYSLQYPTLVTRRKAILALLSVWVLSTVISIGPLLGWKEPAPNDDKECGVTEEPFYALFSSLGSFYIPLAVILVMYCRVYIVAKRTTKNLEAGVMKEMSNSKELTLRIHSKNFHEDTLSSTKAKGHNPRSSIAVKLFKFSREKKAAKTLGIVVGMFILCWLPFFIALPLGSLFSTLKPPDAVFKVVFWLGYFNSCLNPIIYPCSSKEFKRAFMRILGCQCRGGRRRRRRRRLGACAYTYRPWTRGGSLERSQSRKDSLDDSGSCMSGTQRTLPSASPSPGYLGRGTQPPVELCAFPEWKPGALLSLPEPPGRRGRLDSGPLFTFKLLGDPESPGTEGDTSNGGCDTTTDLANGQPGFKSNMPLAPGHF
T3 sequence (P23944 whole entry): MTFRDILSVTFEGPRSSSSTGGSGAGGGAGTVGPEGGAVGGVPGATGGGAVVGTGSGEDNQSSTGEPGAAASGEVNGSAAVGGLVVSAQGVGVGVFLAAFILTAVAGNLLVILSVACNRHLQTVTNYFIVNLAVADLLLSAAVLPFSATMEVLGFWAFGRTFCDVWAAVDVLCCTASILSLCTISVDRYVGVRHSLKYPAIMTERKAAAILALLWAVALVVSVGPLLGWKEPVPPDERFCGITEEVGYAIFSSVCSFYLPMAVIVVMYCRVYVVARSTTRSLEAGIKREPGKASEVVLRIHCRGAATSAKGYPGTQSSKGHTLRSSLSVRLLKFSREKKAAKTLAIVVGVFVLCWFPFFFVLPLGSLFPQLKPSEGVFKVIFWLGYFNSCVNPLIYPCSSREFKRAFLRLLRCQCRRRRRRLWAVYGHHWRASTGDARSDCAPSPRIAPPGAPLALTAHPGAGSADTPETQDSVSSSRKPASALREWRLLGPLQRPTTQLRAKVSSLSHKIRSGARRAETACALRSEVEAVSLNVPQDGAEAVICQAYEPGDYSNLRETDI
T3 sequence (P43140 whole entry): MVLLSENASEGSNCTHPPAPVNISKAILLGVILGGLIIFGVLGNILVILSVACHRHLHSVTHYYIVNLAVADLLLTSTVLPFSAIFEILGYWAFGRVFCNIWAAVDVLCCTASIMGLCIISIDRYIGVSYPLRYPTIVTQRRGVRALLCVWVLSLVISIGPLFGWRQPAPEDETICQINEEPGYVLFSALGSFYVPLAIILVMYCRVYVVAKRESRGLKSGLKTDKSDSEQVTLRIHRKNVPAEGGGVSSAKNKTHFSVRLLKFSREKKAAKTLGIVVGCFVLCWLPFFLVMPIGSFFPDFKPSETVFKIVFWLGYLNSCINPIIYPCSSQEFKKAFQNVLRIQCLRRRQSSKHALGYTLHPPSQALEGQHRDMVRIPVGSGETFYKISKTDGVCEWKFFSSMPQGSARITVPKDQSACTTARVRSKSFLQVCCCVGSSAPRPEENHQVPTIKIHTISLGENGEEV
Summary of the method: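 Vasa deferentia from Sprague-Dawley rats (180–250 g) mounted at 1 g resting tension in oxygenated Krebs at 31 °C. Methoxamine was the reference α1 agonist. Agonist concentration-effect curves were run without and with at least three antagonist concentrations after 10 min preincubation. Potency was taken from Schild analysis, mean of at least three preparations from separate animals.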

[9] = target: T3, Adrenergic receptor alpha-1; assay: Binding affinity against alpha-1 adrenergic receptor was determined by the displacement of [3H]prazosin from rat brain cortical membranes; value ranges from 4.6-30.6; type: cell membranes, Membrane
Summary of the method: (§2)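 Rat cortex was homogenized in 50 mM Tris pH 7.7, washed twice by centrifugation at 48000g and resuspended in 150 volumes. […] Nonspecific binding was defined with 10 μM phentolamine. Bound label was counted on filters, in triplicate. IC50 by logit plot, converted to Ki by Cheng-Prusoff.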

[10] = target: T3, Adrenergic receptor alpha-1; assay: Binding affinity against alpha-1 adrenergic receptor was determined by the displacement of [3H]prazosin from rat brain cortical membranes; value ranges from 7.8-34.6; type: cell membranes, Membrane; summary of the method: as §2
[11] = target: T3, Adrenergic receptor alpha-1; assay: Binding affinity against alpha-1 adrenergic receptor was determined by the displacement of [3H]prazosin from rat brain cortical membranes; value ranges from 6.06-7.06; type: cell membranes, Membrane; summary of the method: as §2
[12] = target: T1, Adrenergic receptor alpha-2; assay: The compound was evaluated for the alpha-2 adrenergic receptor agonistic activity in rat vas deferens; the effect was not yohimbine reversible.

Row | SMILES | Ki [2] [nM] | pA2 [4] | ED50 (Mus musculus) [mg/kg] | also measured
1 | C=CC[C@@]1(C2=NCCN2)Cc2ccccc2N1C | 77 |  |  | pA2 [1]: 6.96; IC50 [3]: > 1000 nM
2 | C[C@@H]1Cc2ccccc2N(C)[C@@H]1C1=NCCN1 | 719 | 5.88 |  | 
3 | CCN1c2ccccc2CC1C1=NCCN1 (stereo not given) | 0.91 | 8.91 | 2.6 | 
4 | COC(=O)[C@@H]1[C@H]2C[C@H]3c4[nH]c5ccccc5c4CCN3C[C@@H]2CC[C@@H]1O [YOHIMBINE] |  |  | 0.6 | 
5 | C[C@@H]1c2ccccc2N(C)[C@@H]1C1=NCCN1 | 6.9 |  | > 300 | pA2 [1]: < 6; IC50 [3]: 3.29 nM
6 | CN1c2ccccc2CC1CC1=NCCN1 (stereo not given) | 355 |  |  | pA2 [5]: < 6
7 | CCOCCN1c2ccccc2CC1C1=NCCN1 (stereo not given) | 26 |  | 20.5 | pA2 [5]: 7.81
8 | CN1c2ccccc2CCC1C1=NCCN1 (stereo not given) | 1.52 | 8.13 |  | 
9 | CN(CC1=NCCN1)c1ccccc1 | 3.9 |  |  | pA2 [6]: Agonist
10 | CC(C)N(C[C@@]1(C2=NCCN2)Cc2ccccc2N1C)C(C)C | 25.1 |  |  | IC50 [3]: 94.8 nM
11 | c1ccc2c(c1)CCN2C1=NCCN1 | > 1000 |  |  | 
12 | CCCN1c2ccccc2CC1C1=NCCN1 (stereo not given) | 1.93 | 8.76 | 100 | 
13 | c1ccc2c(c1)OCC(C1=NCCN1)O2 (stereo not given) [IDAZOXAN] |  |  | 1.6 | 
14 | Cn1c(C2=NCCN2)cc2ccccc21 | > 1000 |  |  | pA2 [5]: > 6
15 | c1ccc(N2c3ccccc3CC2C2=NCCN2)cc1 (stereo not given) | 4.2 |  |  | pA2 [7]: Agonist
16 | CN1c2ccccc2C[C@@]1(C)C1=NCCN1 | 3.4 |  |  | pA2 [1]: 7.55; IC50 [3]: > 300 nM
17 | c1ccc2c(c1)CCC(C1=NCCN1)N2 (stereo not given) | 13.8 | 8.03 |  | 

Row | SMILES | Ki [2] [nM] | pA2 [4] | ED50 (Mus musculus) [mg/kg] | also measured
18 | CN1c2ccc(Cc3ccccc3)cc2CC1C1=NCCN1 (stereo not given) | 53.6 | 7.59 | > 100 | 
19 | CN1c2c(Cl)cccc2CC1C1=NCCN1 (stereo not given) | 0.72 |  | 0.1 | pA2 [1]: 8.8
20 | CN1c2c(Cl)cc(Cl)cc2CC1C1=NCCN1 (stereo not given) | 12.3 | 8 |  | 
21 | c1ccc2c(c1)CC(C1=NCCN1)N2 (stereo not given) | 2.11 |  |  | pA2 [5]: 8.16
22 | C[C@@H]1Cc2ccccc2N[C@@H]1C1=NCCN1 | > 1000 | < 6 |  | IC50 [3]: > 1000 nM
23 | CN1c2ccccc2CC1C1=NCCN1 (stereo not given) | 0.45 | 8.65 | 1.3 | pA2 [8]: 7.75; Ki [9]: 10.5 nM
24 | CN1c2ccc(F)cc2CC1C1=NCCN1 (stereo not given) | 0.91 | 8.45 |  | pA2 [8]: 8.03; Ki [10]: 16.4 nM
25 | CCC[C@@]1(C2=NCCN2)Cc2ccccc2N1C | 260 | 6.6 |  | IC50 [3]: > 1000 nM
26 | CN1c2ccc(Cl)cc2CC1C1=NCCN1 (stereo not given) | 1.9 | 8.56 |  | 
27 | C=CCN1c2ccccc2CC1C1=NCCN1 (stereo not given) | 0.47 |  |  | Ki [11]: 6.56 nM; pA2 [8]: 8.02; pA2 [5]: 9.07
28 | C[C@H]1c2ccccc2N(C)[C@@H]1C1=NCCN1 | 72.3 | 6.96 |  | IC50 [3]: > 1000 nM
29 | CCCCN1c2ccccc2CC1C1=NCCN1 (stereo not given) | 3.5 |  | 4 | pA2 [5]: 8.8
30 | c1ccc(CN2c3ccccc3CC2C2=NCCN2)cc1 (stereo not given) | 2.3 | 7.93 | 7 | 
31 | COC[C@@]1(C2=NCCN2)Cc2ccccc2N1C | 38 |  |  | IC50 [12]: 131 nM
32 | c1ccc(CCN2c3ccccc3CC2C2=NCCN2)cc1 (stereo not given) | 6 |  | 6 | 
33 | Cn1c(CC2=NCCN2)cc2ccccc21 | 46.7 |  | 100 | pA2 [5]: 7.48
